Reference: ChEMBL document CHEMBL4312027, “Synthesis, characterization, and biological activity of a triphenylphosphonium-containing imidazolium salt against select bladder cancer cell lines” (Eur J Med Chem, 2020)
The source made the active and inactive calls. No cut-off for these calls is given here.

Tests used:
RT-112 [1] = experiment: Cytotoxicity against human RT112 cells assessed as cellular fragmentation at 250 to 500 uM incubated for 1 hr and measured at 24 hrs after treatment; type: functional, cell-based
NCI-H460 = experiment: Growth inhibition of human NCI-H460 cells assessed as growth percent at 10 uM incubated for 48 hrs by sulforhodamine B assay relative to control; type: functional; conditions: NCI-H460, 48 h, read-out: Activity
RT-112 [2] = experiment: Mito-toxicity in mitochondria isolated from human RT112 cells assessed as increase in cytochrome C release at 200 uM incubated for 1 hr and measured after 4 hrs incubation in preservative buffer by Western blot analysis; type: functional
How it was run: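 Mitochondria isolated from 20 million RT112 cells with a kit. Exposed to 200 μM, 100 μM CCCP or 10% DMSO for 1 h at 37 °C, then kept in mitochondria preservative buffer at 37 °C. Spun after 1 h and 4 h into supernatant and pellet; pellet lysed. Cytochrome c in each fraction detected by western blot.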

HOP-62 = experiment: Growth inhibition of human HOP62 cells assessed as growth percent at 10 uM incubated for 48 hrs by sulforhodamine B assay relative to control; type: functional; conditions: HOP-62, 48 h, read-out: Activity
RT-112 [3] = experiment: Induction of apoptosis in human RT112 cells assessed as increase in PARP cleavage at 500 uM incubated for 1 hr and measured immediately after treatment by Western blot analysis; type: functional, cell-based
How it was run: (§1)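 RT112 seeded 300,000/well; after 24 h, 250 or 500 μM or vehicle. Cells plus floating debris harvested immediately or 24 h after treatment, lysed in RIPA with protease inhibitors. About 30 μg protein heated 10 min at 95 °C with DTT, run on SDS-PAGE. Immunoblotted for PARP and caspase 9, Ran as loading control, ECL detection.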

SK-OV-3 = experiment: Growth inhibition of human SKOV3 cells assessed as growth percent at 10 uM incubated for 48 hrs by sulforhodamine B assay relative to control; type: functional; conditions: SK-OV-3, 48 h, read-out: Activity
NCI-H23 = experiment: Growth inhibition of human NCI-H23 cells assessed as growth percent at 10 uM incubated for 48 hrs by sulforhodamine B assay relative to control; type: functional; conditions: NCI-H23, 48 h, read-out: Activity
Mus musculus = experiment: Induction of urothelium exfoliation in anesthetized female mouse model assessed as decrease in urothelial cell height at 750 to 1500 uM administered via intravesical instillation after bladder evacuation treated for 1 hr followed by repetition of the treatment after 24 hrs and measured at 24 hrs after final treatment by hematoxylin and eosin staining based analysis; type: organism-based; conditions: in vivo, other
How it was run: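 Female mice anesthetized, 1–3% isoflurane. Bladder evacuated, then 100 μL of 750 or 1500 μM in 10% DMSO/PBS (or vehicle) instilled by 24G angiocatheter. Catheter left in place for a 1 h dwell. Repeated after 24 h; mice sacrificed 24 h after final dose. Bladder histology read for urothelial height and layers.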

A549 = experiment: Growth inhibition of human A549/ATCC cells assessed as growth percent at 10 uM incubated for 48 hrs by sulforhodamine B assay relative to control; type: functional; conditions: A549, 48 h, read-out: Activity
RT-4 [4] = experiment: Growth inhibition of human RT4 cells at 500 uM measured after 1 hr by Celltiter-Glo luminescent cell viability assay relative to control; type: functional; conditions: RT-4, 1 h, read-out: GI
How it was run: (§2)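 Cells seeded 10000/well, 24 h, then exposed in ATCC-recommended medium to 62.5–2000 μM (two-fold steps) or vehicle for the set time (5–60 min), then normal medium. After 24 h, plates equilibrated 30 min at room temperature, CellTiter-Glo added, 2 min at room temperature, luminescence read. Survival relative to vehicle control; quadruplicate.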

UMUC3 = experiment: Anticlonogenic activity against human UM-UC-3 cells assessed as no colony formation at 250 to 500 uM incubated for 1 hr measured after culturing in normal medium for 10 days by crystal violet staining assay; type: functional, cell-based
How it was run: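 Cells seeded at 500/well, treated 24 h later with 250 or 500 μM drug or vehicle for 1 h. Cells were then grown in normal media for 10 days, stained with 0.5% crystal violet in 20% MeOH/water at 4 °C for 5 min, washed, dried and imaged. Run in triplicate.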

COLO 205 = experiment: Growth inhibition of human COLO205 cells assessed as growth percent at 10 uM incubated for 48 hrs by sulforhodamine B assay relative to control; type: functional; conditions: COLO 205, 48 h, read-out: Activity
CAKI-1 = experiment: Growth inhibition of human Caki1 cells assessed as growth percent at 10 uM incubated for 48 hrs by sulforhodamine B assay relative to control; type: functional; conditions: CAKI-1, 48 h, read-out: Activity
PC-3 = experiment: Growth inhibition of human PC3 cells assessed as growth percent at 10 uM incubated for 48 hrs by sulforhodamine B assay relative to control; type: functional; conditions: PC-3, 48 h, read-out: Activity
EKVX = experiment: Growth inhibition of human EKVX cells assessed as growth percent at 10 uM incubated for 48 hrs by sulforhodamine B assay relative to control; type: functional; conditions: read-out: Activity
RT-4 [5] = experiment: Growth inhibition of human RT4 cells at 500 uM by Celltiter-Glo luminescent cell viability assay; type: functional, cell-based; conditions: TDE = time-dependent effect; how it was run: as §2
RT-112 [6] = experiment: Induction of apoptosis in human RT112 cells assessed as caspase 9 cleavage at 500 uM incubated for 1 hr and measured immediately after treatment by Western blot analysis; type: functional, cell-based; how it was run: as §1
SW780 = experiment: Growth inhibition of human SW780 cells measured after 1 hr by Celltiter-Glo luminescent cell viability assay; type: functional; conditions: SW780, 1 h; how it was run: as §2
RT-112 [7] = experiment: Growth inhibition of human RT112 cells at 1000 uM measured after 15 to 60 mins by Celltiter-Glo luminescent cell viability assay relative to control; type: functional; conditions: read-out: GI; how it was run: as §2
RT-4 [8] = experiment: Growth inhibition of human RT4 cells at 1000 uM measured after 15 to 60 mins by Celltiter-Glo luminescent cell viability assay relative to control; type: functional; conditions: read-out: GI; how it was run: as §2
SNB-19 = experiment: Growth inhibition of human SNB19 cells assessed as growth percent at 10 uM incubated for 48 hrs by sulforhodamine B assay relative to control; type: functional; conditions: SNB-19, 48 h, read-out: Activity
SR = experiment: Growth inhibition of human SR cells assessed as growth percent at 10 uM incubated for 48 hrs by sulforhodamine B assay relative to control; type: functional; conditions: read-out: Activity
MOLT-4 = experiment: Growth inhibition of human MOLT4 cells assessed as growth percent at 10 uM incubated for 48 hrs by sulforhodamine B assay relative to control; type: functional; conditions: MOLT-4, 48 h, read-out: Activity
UACC-62 = experiment: Growth inhibition of human UACC62 cells assessed as growth percent at 10 uM incubated for 48 hrs by sulforhodamine B assay relative to control; type: functional; conditions: UACC-62, 48 h, read-out: Activity
SF-539 = experiment: Growth inhibition of human SF539 cells assessed as growth percent at 10 uM incubated for 48 hrs by sulforhodamine B assay relative to control; type: functional; conditions: SF-539, 48 h, read-out: Activity
DU-145 = experiment: Growth inhibition of human DU145 cells assessed as growth percent at 10 uM incubated for 48 hrs by sulforhodamine B assay relative to control; type: functional; conditions: DU-145, 48 h, read-out: Activity
Malme-3M = experiment: Growth inhibition of human MALME-3M cells assessed as growth percent at 10 uM incubated for 48 hrs by sulforhodamine B assay relative to control; type: functional; conditions: read-out: Activity

[Br-].[Br-].c1ccc([P+](CCCc2n(Cc3ccc4ccccc4c3)c3ccccc3[n+]2Cc2ccc3ccccc3c2)(c2ccccc2)c2ccccc2)cc1
Activity (RT-112 [1]): Active | growth at 10 µM (NCI-H460): 34.8% | Activity (RT-112 [2]): Active | growth at 10 µM (HOP-62): 61.6% | Activity (RT-112 [3]): Active | growth at 10 µM (SK-OV-3): 84.5% | growth at 10 µM (NCI-H23): 44% | Activity (Mus musculus): Non-Toxic | growth at 10 µM (A549): 80.2% | inhibition of growth at 500 µM (RT-4 [4]): 100% | inhibition (UMUC3): Active | growth at 10 µM (COLO 205): 44.7% | growth at 10 µM (CAKI-1): 79.9% | growth at 10 µM (PC-3): 67.5% | growth at 10 µM (EKVX): 59.4% | growth inhibition (GI) (RT-4 [5]): Tde | Activity (RT-112 [6]): inactive | GI50 (SW780): 200 µM | inhibition of growth at 1000 µM (RT-112 [7]): 100% | inhibition of growth at 1000 µM (RT-4 [8]): 100% | growth at 10 µM (SNB-19): 38.5% | growth at 10 µM (SR): 30.8% | growth at 10 µM (MOLT-4): 57.6% | growth at 10 µM (UACC-62): 37.8% | growth at 10 µM (SF-539): 36.8% | growth at 10 µM (DU-145): 82.1% | growth at 10 µM (Malme-3M): 65.2%
